Source: ChEMBL document CHEMBL1125478, “The discovery of (2S,3S)-cis-2-(diphenylmethyl)-N-[(2-methoxyphenyl)methyl]-1- azabicyclo[2.2.2]-octan-3-amine as a novel, nonpeptide substance P antagonisst” (J Med Chem, 1992)

Columns and labels:
Cavia porcellus [1] = test: (§1) Inhibition of SP-induced plasma extravasation in guinea pig after peroral administration at a dose 15 mg/kg; type: functional; conditions: route oral
In short: (§2)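 Male Hartley guinea pigs (350-400 g), pentobarbital-anaesthetised; Evans Blue 30 mg/kg iv, then 5 min later SP (20 nM, 50 μL/site) intradermally. Dorsal skin punches extracted in formamide 24 h, 60 °C; OD 600 nm.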

Cavia porcellus [2] = test: Inhibition of capsaicin-induced plasma extravasation in guinea pig ureter after intraperitoneal injection; type: functional; conditions: ip
In short: (§3)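 Fasted male Hartley guinea pigs (300-400 g), pentobarbital-anaesthetised; Evans Blue 30 mg/kg iv, then capsaicin 30 μM, 10 mL intraperitoneally. Compound 10 mg/kg po 1 h prior. Ureter removed after 10 min, formamide-extracted 24 h at 60 °C, OD 600 nm.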

Rattus norvegicus = test: Inhibition of SP-induced salvation after intraperitoneal administration of the durg at a concentration of 50 mg/kg in rats; type: functional; conditions: ip
In short: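 Fasted male Sprague-Dawley rats given compound 50 mg/kg ip in 0.05 N HCl, or saline, 30 min before SP 4.7 nmol/kg by tail vein under pentobarbital. Saliva collected on preweighed swabs until response subsided (about 4 min), weighed. Percent inhibition of SP response.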

Cavia porcellus [3] = species: Cavia porcellus; test: Inhibition of capsaicin-induced plasma extravasation after 10 mL injection of 30 uM capsaicin in to the peritoneal cavity of guinea pig ureter; type: functional; in short: as §3
Substance-P receptor = Substance-P receptor (Homo sapiens, UniProt P25103); test: Binding affinity towards Tachykinin receptor 1 in human IM-9 cells using [3H]-substance P as ligand; type: cell-based
In short: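 Displacement of [³H]SP (0.5 nM final) from human IM-9 cell preparation in 50 mM TRIS-HCl pH 7.7 with MnCl2, BSA, bacitracin, leupeptin, […], phosphoramidon; 20 min, room temperature, dark. Filtration on polyethylenimine-soaked GF/B filters, scintillation counting. IC50 from six-point curves, duplicates; mean ± SEM of three experiments.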

Cavia porcellus [4] = species: Cavia porcellus; test: Ability to block SP-induced excitation of neurons in the locus coeruleus in guinea pig brain; type: functional
Cavia porcellus [5] = test: as §1; type: functional; conditions: route oral; remark: listed apart in the source
In short: as §2, with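 “intradermally. Compound 15 mg/kg po 1 h before SP.” for “intradermally.”, “nm. Percent inhibition or ED50 with 95% confidence limits.” for “nm.”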

Neuromedin-K receptor = target: T1, Neuromedin-K receptor (Cavia porcellus, UniProt P30098); test: Inhibitory activity against Tachykinin receptor 3 in guinea pig cortex [125I]-BH-eledoisin as radioligand
T1 sequence (P30098 whole entry): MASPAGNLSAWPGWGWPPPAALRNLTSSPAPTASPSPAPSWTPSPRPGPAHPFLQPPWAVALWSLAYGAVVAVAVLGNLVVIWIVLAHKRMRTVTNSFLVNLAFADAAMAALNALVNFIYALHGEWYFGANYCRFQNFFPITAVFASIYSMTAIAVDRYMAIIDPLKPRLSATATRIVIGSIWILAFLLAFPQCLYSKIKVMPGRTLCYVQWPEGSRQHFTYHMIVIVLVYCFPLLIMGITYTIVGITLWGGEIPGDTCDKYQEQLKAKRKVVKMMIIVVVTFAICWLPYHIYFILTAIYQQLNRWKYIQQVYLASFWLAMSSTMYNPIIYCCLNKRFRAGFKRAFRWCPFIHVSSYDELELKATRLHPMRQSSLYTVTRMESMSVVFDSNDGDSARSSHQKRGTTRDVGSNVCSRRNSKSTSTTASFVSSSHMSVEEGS
In short: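 Guinea pig cortical membranes (6 mg/mL) in 50 mM Tris-HCl with 1 mM MnCl₂, 50 μg/mL chymostatin, 0.02% BSA and 0.1 nM [¹²⁵I]BH-eledoisin final, with test compound, 60 min at 22 °C. Nonsaturable binding defined with 1 μM eledoisin. Filtration and radioactivity counting.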

Substance-K receptor = target: T2, Substance-K receptor (Mesocricetus auratus, UniProt P51144); test: Inhibitory activity against [125I]neurokinin binding to Tachykinin receptor 2 in hamster urinary bladder
T2 sequence (P51144 whole entry): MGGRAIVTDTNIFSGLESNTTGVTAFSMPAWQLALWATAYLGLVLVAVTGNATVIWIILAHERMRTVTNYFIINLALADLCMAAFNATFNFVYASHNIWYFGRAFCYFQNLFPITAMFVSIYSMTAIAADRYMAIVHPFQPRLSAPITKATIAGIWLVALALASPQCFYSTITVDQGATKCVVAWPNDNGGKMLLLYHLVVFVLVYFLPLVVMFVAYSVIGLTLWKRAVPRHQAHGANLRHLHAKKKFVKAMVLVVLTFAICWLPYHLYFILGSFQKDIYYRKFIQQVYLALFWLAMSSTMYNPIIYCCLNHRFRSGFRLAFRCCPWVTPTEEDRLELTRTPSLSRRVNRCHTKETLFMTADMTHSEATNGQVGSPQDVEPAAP

Substance-P receptor, sequence (P25103 whole entry): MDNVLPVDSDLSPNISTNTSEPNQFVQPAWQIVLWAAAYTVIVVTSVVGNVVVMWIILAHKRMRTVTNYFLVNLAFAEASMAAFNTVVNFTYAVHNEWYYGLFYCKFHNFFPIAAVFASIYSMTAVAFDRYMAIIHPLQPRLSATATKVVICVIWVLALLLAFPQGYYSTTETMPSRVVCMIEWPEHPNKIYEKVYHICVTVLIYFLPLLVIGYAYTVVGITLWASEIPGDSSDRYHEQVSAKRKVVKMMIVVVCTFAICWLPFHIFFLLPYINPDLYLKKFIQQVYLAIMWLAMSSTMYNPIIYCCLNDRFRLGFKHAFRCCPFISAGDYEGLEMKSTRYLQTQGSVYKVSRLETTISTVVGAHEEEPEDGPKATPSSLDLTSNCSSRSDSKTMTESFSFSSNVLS

Row | SMILES | inhibition in vivo at 15 mg/kg (Cavia porcellus [1]) [%] | ED50 (Cavia porcellus [2]) [mg/kg] | inhibition in vivo at 50 mg/kg (Rattus norvegicus) [%] | Inhibition (Cavia porcellus [3]) [%] | IC50 (Substance-P receptor) [nM] | IC50 (Cavia porcellus [4]) [nM] | ED50 (Cavia porcellus [5]) [mg/kg] | IC50 (Neuromedin-K receptor) [nM] | IC50 (Substance-K receptor) [nM]
1 | Clc1ccccc1CN[C@H]1C2CCN(CC2)[C@H]1C(c1ccccc1)c1ccccc1 | 38 | 7 | < 43.9 | – | – | – | – | – | –
2 | Clc1cccc(CN[C@H]2C3CCN(CC3)[C@H]2C(c2ccccc2)c2ccccc2)c1 | -6 | – | < 52.8 | 23 | – | – | – | – | –
3 | CCc1ccccc1CN[C@H]1C2CCN(CC2)[C@H]1C(c1ccccc1)c1ccccc1 | 79 | 4 | 16.7 | – | 16.7 | – | – | – | –
4 | COc1ccccc1CN[C@@H]1C2CCN(CC2)[C@@H]1C(c1ccccc1)c1ccccc1 | 39 | 6 | < 66.9 | – | – | – | – | – | –
5 | COc1ccccc1CN[C@H]1C2CCN(CC2)[C@@H]1C(c1ccccc1)c1ccccc1 | 28 | – | 11.3 | 18 | – | – | – | – | –
6 | c1ccc(CN[C@H]2C3CCN(CC3)[C@H]2C(c2ccccc2)c2ccccc2)cc1 | -9 | – | 0 | -21 | 16 | – | – | – | –
7 | Clc1ccc(CN[C@H]2C3CCN(CC3)[C@H]2C(c2ccccc2)c2ccccc2)cc1 | 8 | – | < 27 | 34 | – | – | – | – | –
8 | COc1ccccc1CN[C@H]1C2CCC(CC2)[C@H]1C(c1ccccc1)c1ccccc1 | -9 | – | – | -67 | > 32000 | – | – | – | –
9 | COc1ccccc1CN[C@H]1C2CCN(CC2)[C@H]1Cc1ccccc1 | 35 | – | 0 | -30 | 487 | – | – | – | –
10 | COc1ccccc1CN(C)[C@H]1C2CCN(CC2)[C@H]1C(c1ccccc1)c1ccccc1 | 13 | – | – | -13 | – | – | – | – | –
11 | COc1ccccc1CN[C@H]1C2CCN(CC2)[C@H]1C(c1ccccc1)c1ccccc1 [CP-96345] | – | 2.3 | < 76.2 | – | – | 90 | 4.4 | > 10000 | > 10000
